ChEMBL document CHEMBL1141864, “Structure-activity relationships in 1,4-benzodioxan-related compounds. 8.(1) {2-[2-(4-chlorobenzyloxy)phenoxy]ethyl}-[2-(2,6-dimethoxyphenoxy)ethyl]amine (clopenphendioxan) as a tool to highlight the involvement of alpha1D- and alpha1B-adrenoreceptor subtypes in the regulation of human PC-3 …” (J Med Chem, 2005)

How the values were obtained:
[1] = target: T1, Alpha-1A adrenergic receptor (Homo sapiens, UniProt P35348); experiment: Displacement of [3H]prazosin from cloned human ADRA1A expressed in CHO cells; assay type: cell-based
T1 sequence (P35348 whole entry): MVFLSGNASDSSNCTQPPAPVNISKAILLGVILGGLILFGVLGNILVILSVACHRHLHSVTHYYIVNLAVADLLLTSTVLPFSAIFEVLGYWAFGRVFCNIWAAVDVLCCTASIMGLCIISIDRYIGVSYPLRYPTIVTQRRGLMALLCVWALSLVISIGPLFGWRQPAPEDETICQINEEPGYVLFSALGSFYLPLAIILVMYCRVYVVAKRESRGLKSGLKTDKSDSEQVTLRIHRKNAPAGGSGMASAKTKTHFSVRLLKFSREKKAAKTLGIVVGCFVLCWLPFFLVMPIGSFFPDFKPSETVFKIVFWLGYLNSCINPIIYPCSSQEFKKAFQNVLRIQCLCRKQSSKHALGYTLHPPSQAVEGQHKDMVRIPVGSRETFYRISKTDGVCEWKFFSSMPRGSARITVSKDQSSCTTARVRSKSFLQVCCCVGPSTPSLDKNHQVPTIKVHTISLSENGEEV

[2] = target: T2, Alpha-1D adrenergic receptor (Homo sapiens, UniProt P25100); experiment: Displacement of [3H]prazosin from cloned human ADRA1D expressed in CHO cells; assay type: cell-based
T2 sequence (P25100 whole entry): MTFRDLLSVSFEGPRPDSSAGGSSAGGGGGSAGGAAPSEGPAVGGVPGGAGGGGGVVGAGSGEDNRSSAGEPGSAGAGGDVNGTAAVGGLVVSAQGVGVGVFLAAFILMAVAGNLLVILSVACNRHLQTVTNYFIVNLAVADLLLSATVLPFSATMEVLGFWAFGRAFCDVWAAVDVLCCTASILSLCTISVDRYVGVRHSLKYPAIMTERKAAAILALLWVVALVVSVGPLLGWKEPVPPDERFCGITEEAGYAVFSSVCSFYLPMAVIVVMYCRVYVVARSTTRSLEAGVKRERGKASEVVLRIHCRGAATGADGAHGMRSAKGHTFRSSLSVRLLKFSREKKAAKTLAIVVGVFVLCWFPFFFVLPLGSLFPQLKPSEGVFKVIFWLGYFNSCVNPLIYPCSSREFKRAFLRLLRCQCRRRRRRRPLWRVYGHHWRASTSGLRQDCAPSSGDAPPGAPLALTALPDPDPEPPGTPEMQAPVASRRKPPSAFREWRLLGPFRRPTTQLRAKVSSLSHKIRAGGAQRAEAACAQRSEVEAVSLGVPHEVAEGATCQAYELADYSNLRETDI

[3] = target: T3, 5-hydroxytryptamine receptor 1A (Homo sapiens, UniProt P08908); experiment: Displacement of [3H]8-hydroxy-2-(di-n-propylamino)tetralin from cloned human 5HT1A receptor expressed in HeLa cells; assay type: cell-based
T3 sequence (P08908 whole entry): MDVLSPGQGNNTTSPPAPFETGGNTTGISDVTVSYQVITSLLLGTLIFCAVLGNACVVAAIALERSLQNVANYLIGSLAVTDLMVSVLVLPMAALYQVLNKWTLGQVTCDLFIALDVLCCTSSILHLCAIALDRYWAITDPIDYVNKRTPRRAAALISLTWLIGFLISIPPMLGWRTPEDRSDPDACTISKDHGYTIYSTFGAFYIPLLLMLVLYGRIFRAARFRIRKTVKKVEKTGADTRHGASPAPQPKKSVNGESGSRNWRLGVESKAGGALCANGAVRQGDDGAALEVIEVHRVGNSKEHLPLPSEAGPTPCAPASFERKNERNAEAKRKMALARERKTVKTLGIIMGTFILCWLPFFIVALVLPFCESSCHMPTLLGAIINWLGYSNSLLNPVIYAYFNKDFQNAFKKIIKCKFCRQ
Summary of the method: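 Radioligand binding on cloned human receptors, with [3H]prazosin for α1 subtypes (CHO cells) and [3H]8-OH-DPAT for 5-HT1A (HeLa cells); each experiment in triplicate, Ki from two to three experiments agreeing within ±20%, reported as pKi.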

[4] = target: T4, Alpha-1A adrenergic receptor (Rattus norvegicus) (UniProt P43140); experiment: ADRA1A blocking activity assessed by antagonism of (-)-NE induced contractions on isolated rat prostatic vas deferens; assay type: functional, tissue-based
T4 sequence (whole entry): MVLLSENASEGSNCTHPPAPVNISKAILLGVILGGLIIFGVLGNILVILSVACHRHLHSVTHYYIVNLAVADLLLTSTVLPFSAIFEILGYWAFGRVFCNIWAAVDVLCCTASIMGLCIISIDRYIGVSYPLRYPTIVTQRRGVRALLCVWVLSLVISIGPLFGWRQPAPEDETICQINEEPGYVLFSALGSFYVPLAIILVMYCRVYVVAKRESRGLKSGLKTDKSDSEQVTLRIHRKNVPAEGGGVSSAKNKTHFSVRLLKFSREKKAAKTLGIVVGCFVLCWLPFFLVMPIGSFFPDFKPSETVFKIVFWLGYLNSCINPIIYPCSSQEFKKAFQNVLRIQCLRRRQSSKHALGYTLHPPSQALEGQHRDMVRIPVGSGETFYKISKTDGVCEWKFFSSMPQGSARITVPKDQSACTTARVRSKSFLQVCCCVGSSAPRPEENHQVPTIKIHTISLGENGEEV
Summary of the method: (§1)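 Isolated rat tissue: each antagonist concentration tested four times over 0.01–1 μM; pK_B calculated by van Rossum method from shifts of (-)-noradrenaline contraction curves (vas deferens, α1A; thoracic aorta, α1D) or (-)-phenylephrine contraction curves (spleen, α1B).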

[5] = target: T5, Alpha-1B adrenergic receptor (Rattus norvegicus) (UniProt P15823); experiment: ADRA1B blocking activity assessed by antagonism of (-)-phenylephrine induced contractions on isolated rat spleen; assay type: functional, tissue-based; summary of the method: as §1
T5 sequence (whole entry): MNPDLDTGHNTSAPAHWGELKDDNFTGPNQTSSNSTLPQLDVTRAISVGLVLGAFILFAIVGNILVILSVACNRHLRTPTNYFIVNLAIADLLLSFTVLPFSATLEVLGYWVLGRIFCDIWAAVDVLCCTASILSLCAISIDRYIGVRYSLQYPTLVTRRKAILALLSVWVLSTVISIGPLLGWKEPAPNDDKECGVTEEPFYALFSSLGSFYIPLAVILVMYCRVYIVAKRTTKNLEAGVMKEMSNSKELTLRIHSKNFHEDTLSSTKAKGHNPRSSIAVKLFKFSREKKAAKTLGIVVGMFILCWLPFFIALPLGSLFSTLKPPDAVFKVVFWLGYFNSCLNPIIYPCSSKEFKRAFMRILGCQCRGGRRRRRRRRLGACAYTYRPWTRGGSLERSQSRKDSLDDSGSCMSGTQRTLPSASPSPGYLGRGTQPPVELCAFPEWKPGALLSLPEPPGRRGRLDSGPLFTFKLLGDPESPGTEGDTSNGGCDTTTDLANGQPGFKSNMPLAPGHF

PC-3 = experiment: Cytotoxic activity on human PC3 prostate cancer cells by SRB assay; assay type: functional; settings: for GI50 / LC50 (50% lethal concentration) / TGI: Homo sapiens, PC-3
Summary of the method: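 NCI-protocol SRB assay on PC-3 cells grown in DMEM/10% FBS/2 mM glutamine. Seeded 24 h, then compounds in medium for 48 h at 37 °C, 5% CO2, in quadruplicate. A time-zero plate was read. Cells TCA-fixed, stained with 0.4% SRB, absorbance at 520 nm. GI50, TGI and LC50 interpolated from % growth versus log concentration.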

Row | Structure (SMILES) | Ki [1] [nM] | Ki [2] [nM] | Ki [3] [nM] | pKb [4] | pKb [5] | GI50 (PC-3) [nM] | LC50 (50% lethal concentration) (PC-3) [nM] | TGI (PC-3) [nM] | Activity (PC-3) [%]
1 | COc1ccccc1COc1ccccc1OCCNCCOc1c(OC)cccc1OC | 2 | 2 | 23.4 | 8.53 | 8.13 | 8900 | 100000 | 30200 | –
2 | COc1cccc(OC)c1OCCNCCOc1ccccc1OCc1ccc(C)cc1 | 2 | 0.0631 | 22.4 | 8.23 | 8.43 | 7800 | 61700 | 27500 | –
3 | COc1cccc(COc2ccccc2OCCNCCOc2c(OC)cccc2OC)c1 | 2 | 0.316 | 30.9 | 8.3 | 8.31 | 2500 | 61700 | 15100 | –
4 | COc1cccc(OC)c1OCCNCCOc1ccccc1OCc1ccccc1C | 1.58 | 0.126 | 11.2 | 7.81 | 7.67 | 11500 | – | 33900 | <50
5 | COc1ccc(COc2ccccc2OCCNCCOc2c(OC)cccc2OC)cc1 | 2 | 0.1 | 17.4 | 8.54 | 9.51 | 8500 | – | 34700 | <50
6 | COc1cccc(OC)c1OCCNCCOc1ccccc1OCc1ccc([N+](=O)[O-])cc1 | 1.26 | 0.0501 | 11.7 | 8.58 | 9.02 | 12000 | – | 43600 | <50
7 | COc1cccc(OC)c1OCCNCCOc1ccccc1OCc1cccc(Cl)c1 | 0.251 | 0.0501 | 6.61 | 8.12 | 7.93 | 5900 | 58900 | 20400 | –
8 | COc1cccc(OC)c1OCCNCCOc1ccccc1OCc1ccccc1Cl | 1.41 | 0.251 | 4.79 | 8.56 | 7.52 | 5400 | 58900 | 17800 | –
9 | COc1cccc(OC)c1OCCNCCOc1ccccc1OCc1cccc(C)c1 | 0.398 | 0.2 | 18.2 | 8.3 | 8.2 | 12000 | 87100 | 32300 | –
10 | COc1cccc(OC)c1OCCNCCOc1ccccc1OCc1ccccc1 | 0.468 | 0.0676 | 11.7 | 8.39 | 8.3 | 26900 | 193000 | 76900 | –
11 | COc1cccc(OC)c1OCCNCCOc1ccccc1OCc1ccccc1[N+](=O)[O-] | 7.94 | 0.912 | 24 | 8.2 | 8.56 | 13200 | 95500 | 34700 | –
12 | COc1cccc(OC)c1OCCNCCOc1ccccc1OCc1ccc(Cl)cc1 [CLOPENPHENDIOXAN] | 0.251 | 0.0316 | 15.5 | 8.17 | 8.06 | 2400 | 52500 | 14500 | –
13 | COc1cccc(OC)c1OCCNCCOc1ccccc1OCc1cccc([N+](=O)[O-])c1 | 0.316 | 0.0631 | 20.9 | 8.85 | 8.74 | 13200 | – | 38900 | <50
